Assay results gathered from unrelated publications.
Each line is one published result; the experiments were not run side by side.
Target: Activin receptor type-1-like (ACVRL1, Homo sapiens, UniProt P37023)

SMILES | effect on | action | technique | concentration | measurement | value
Cc1ccc(C(=O)Nc2ccc(CN3CCN(C)CC3)c(C(F)(F)F)c2)cc1C#Cc1cnc2cccnn12 | cell-free assay |  |  | 23.5 nM | remaining signal | 100%
COc1cc(Nc2c(C#N)cnc3cc(OCCCN4CCN(C)CC4)c(OC)cc23)c(Cl)cc1Cl | cell-free assay |  |  | 0.5 µM | remaining signal | 67.6%
CC(C)(O)[C@H]1CC[C@H](Nc2ccc3ncc(-c4cccc(C(F)(F)F)c4)n3n2)CC1 | enzyme activity | inhibitor |  | 1 µM | remaining activity | 66.7%
CC(C)(C)c1nc(-c2cccc(NS(=O)(=O)c3c(F)cccc3F)c2F)c(-c2ccnc(N)n2)s1 | enzyme activity | inhibitor | radiometric | 1 µM | remaining activity | 75%
Nc1ncnc2occ(-c3ccc(NC(=O)Nc4cc(C(F)(F)F)ccc4F)cc3)c12 | cell-free assay |  |  | 20 µM | remaining signal | 100%
Cc1ccc(NC(=O)c2ccc(C)c(C(F)(F)F)c2)cc1C#Cc1nn(C2CCC(O)CC2)c2ncnc(N)c12 (stereo not shown) | cell-free assay |  |  | 10 µM | remaining signal | 71%
CCS(=O)(=O)c1cc2cc(C[C@](O)(CC(C)(C)c3ccc(F)cc3C(N)=O)C(F)(F)F)[nH]c2cn1 | cell-free assay |  | competition with immobilised ligand | 1 µM | remaining binding | 100%
O=C1Nc2ccc(Cl)cc2C1=Cc1cc(Cl)c(O)c(Cl)c1 | cell-free assay |  |  | 0.5 µM | remaining signal | 96.4%
N#Cc1ccc(Nc2ccc3[nH]c(=O)[nH]c3c2)c(Cl)c1 | binding |  | competition with immobilised ligand | 1 µM | remaining binding | 100%
Cc1cnc(NC2CCOCC2)nc1-n1cnc(C(=O)NC(CN)c2cc(F)cc(Cl)c2)c1 (stereo not shown) | enzyme activity | inhibitor | radiometric | 1 µM | remaining activity | 100%
C[C@H](c1cccc(C#N)c1)n1cc(Cl)cc(C(N)=O)c1=N | cell-free assay |  | competition with immobilised ligand | 1 µM | remaining binding | 93%
N#CCCc1ccc2c(c1)-c1[nH]c3ccc([N+](=O)[O-])cc3c1CC(=O)N2 | cell-free assay |  |  | 0.5 µM | remaining signal | 53.6%
CCC(=O)N[C@@H]1CC[C@H](C(=O)N(C)c2ccc(-c3nc4ccccc4o3)cc2)C1 | cell-free assay |  | competition with immobilised ligand | 1 µM | remaining binding | 100%
CNC(=O)c1cc(Oc2ccc(NC(=O)Nc3ccc(Cl)c(C(F)(F)F)c3)cc2)ccn1 | cell-free assay |  |  | 0.5 µM | remaining signal | 104%
Cc1nccc(COC(=O)N2C[C@@H]3[C@@H](CNC(=O)c4ccc5[nH]nnc5c4)[C@@H]3C2)n1 | binding |  | competition with immobilised ligand | 1 µM | remaining binding | 100%
Cc1sc(C(=O)NC2COC2)cc1-n1cc(NC(=O)Nc2c(F)cccc2Cl)cn1 | enzyme activity | inhibitor |  | 10 µM | remaining activity | 78.7%
